ChEMBL document CHEMBL4732185, “Synthesis, biological evaluation and structure-activity relationship of novel dichloroacetophenones targeting pyruvate dehydrogenase kinases with potent anticancer activity” (Eur J Med Chem, 2021)

Assays:
PC-3 = assay: Antiproliferative activity against human PC3 cells assessed as growth inhibition after 72 hrs by MTT assay; assay type: functional, cell-based; details: Homo sapiens, PC-3, 72 h; read-out: IC50
Procedure, shortened: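 MTT viability assay. Cancer lines seeded at 3000–6000 cells/well and L02 at 7000 cells/well, cultured overnight, then exposed to a full dose range for 72 h. MTT (0.5 mg/mL) added for 4 h, supernatant removed, formazan dissolved in DMSO, absorbance read at 570 nm. IC50 taken as the mean of three independent experiments. Cells grown in DMEM + 10% FBS, 37 °C, 5% CO2.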

[1] = biological target: [Pyruvate dehydrogenase (acetyl-transferring)] kinase isozyme 1, mitochondrial (Homo sapiens, UniProt Q15118); assay: Binding affinity to PDK1 (unknown origin) by isothermal titration calorimetry
Procedure, shortened: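 Isothermal titration calorimetry at 25 °C. Compound dissolved in DMSO, diluted to 100 µM in buffer and placed in the titration syringe; 250 µL of PDK protein solution in the reaction cell. Titrant added in 2.5 µL increments per injection.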

A-375 [2] = assay: Induction of apoptosis in human A375 cells assessed as early apoptotic cells at 1 uM after 36 hrs by annexinV-FITC/propidium iodide staining based flow cytometric analysis (reference value: 3.2%); assay type: functional
A-375 [3] = assay: Induction of apoptosis in human A375 cells assessed as late apoptotic cells at 1 uM after 36 hrs by annexinV-FITC/propidium iodide staining based flow cytometric analysis (reference value: 1.02%); assay type: functional
A-375 [4] = assay: Induction of apoptosis in human A375 cells assessed as necrotic cells at 1 uM after 36 hrs by annexinV-FITC/propidium iodide staining based flow cytometric analysis (reference value: 1.63%); assay type: functional
A-375 [5] = assay: Induction of apoptosis in human A375 cells assessed as late apoptotic cells at 5 uM after 24 hrs by annexinV-FITC/propidium iodide staining based flow cytometric analysis (reference value: 0.63%); assay type: functional

[Pyruvate dehydrogenase (acetyl-transferring)] kinase isozyme 1, mitochondrial, sequence (Q15118 whole entry): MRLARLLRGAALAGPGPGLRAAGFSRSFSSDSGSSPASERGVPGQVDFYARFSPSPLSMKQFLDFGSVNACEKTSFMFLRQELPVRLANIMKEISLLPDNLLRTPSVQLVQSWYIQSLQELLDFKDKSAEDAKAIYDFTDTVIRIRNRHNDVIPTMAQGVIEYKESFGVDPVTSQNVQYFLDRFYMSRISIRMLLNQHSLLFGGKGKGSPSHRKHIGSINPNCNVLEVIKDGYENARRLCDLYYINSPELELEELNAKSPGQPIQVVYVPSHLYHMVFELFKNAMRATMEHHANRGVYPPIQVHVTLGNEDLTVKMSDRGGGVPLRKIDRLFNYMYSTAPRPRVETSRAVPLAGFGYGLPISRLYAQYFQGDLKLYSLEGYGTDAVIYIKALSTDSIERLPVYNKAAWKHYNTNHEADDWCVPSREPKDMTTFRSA

IC50 (PC-3): 3800 nM | Kd [1]: 210 nM
Structure (SMILES): CC(C)(CO)c1ccc(Nc2ccc(C(=O)C(Cl)Cl)cc2[N+](=O)[O-])cc1
Activity (A-375 [2]): 6.64% | Activity (A-375 [3]): 7.43% | Activity (A-375 [4]): 4.06% | Activity (A-375 [5]): 19.11%
